Key:
CCRF-CEM [1] = assay: Anticancer activity against human CCRF-CEM cells; type: functional, cell-based
COLO 205 = assay: Anticancer activity against human COLO205 cells; type: functional, cell-based
HL-60 [2] = assay: Anticancer activity against human HL60 cells; type: functional, cell-based
K562 = assay: Anticancer activity against human K562 cells; type: functional, cell-based
HCT-116 = assay: Anticancer activity against human HCT116 cells; type: functional, cell-based
HCC 2998 = assay: Anticancer activity against human HCC2998 cells; type: functional, cell-based
HCT-15 = assay: Anticancer activity against human HCT15 cells; type: functional, cell-based
HT-29 = assay: Anticancer activity against human HT-29 cells; type: functional, cell-based
KM12 = assay: Anticancer activity against human KM12 cells; type: functional, cell-based
SW-620 = assay: Anticancer activity against human SW620 cells; type: functional, cell-based
[3] = Anticancer activity against human Molt4/C8 cells after 72 hrs; type: functional, cell-based; settings: MOLT-4, 72 h
CCRF-CEM [4] = assay: Anticancer activity against human CEM cells after 72 hrs; type: functional, cell-based
L1210 = assay: Anticancer activity against mouse L1210 cells after 48 hrs; type: functional, cell-based; settings: L1210, 48 h
RPMI-8226 = assay: Anticancer activity against human RPMI8226 cells; type: functional, cell-based
Mus musculus [5] = assay: Toxicity in mouse assessed as mortality at 30 to 300 mg/kg, ip after 0.5 to 4 hrs; type: organism-based; design: dose 30-300 mg/kg, route intraperitoneal; settings: in vivo
Procedure, shortened: (§1)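 Mice dosed intraperitoneally at 30, 100 and 300 mg/kg; animals observed for deaths and neurological deficit at 0.5 and 4 h after injection.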

Mus musculus [6] = assay: Neurotoxicity in mouse at 30 to 300 mg/kg, ip after 0.5 hrs by rotarod method; type: toxicity, organism-based; design: dose 30-300 mg/kg, route intraperitoneal; settings: in vivo
Procedure, shortened: (§2)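 Mice given 30, 100 and 300 mg/kg by intraperitoneal injection; animals scored for mortality and neurotoxicity at 0.5 and 4 h after dosing.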

Mus musculus [7] = assay: Neurotoxicity in mouse at 30 to 300 mg/kg, ip after 4 hrs by rotarod method; type: toxicity, organism-based; design: dose 30-300 mg/kg, route intraperitoneal; settings: in vivo; procedure, shortened: as §2
HSC-2 [8] = assay: Selectivity index, ratio of average CC50 for normal human cell line to CC50 for human HSC2 cells
HSC-3 [9] = assay: Selectivity index, ratio of average CC50 for normal human cell line to CC50 for human HSC3 cells
HL-60 [10] = assay: Cytotoxicity against human HL60 cells after 48 hrs; type: functional; settings: HL-60, 48 h
HSC-2 [11] = assay: Cytotoxicity against human HSC2 cells after 48 hrs; type: functional; settings: HSC-2, 48 h
HSC-3 [12] = assay: Cytotoxicity against human HSC3 cells after 48 hrs; type: functional; settings: HSC-3, 48 h
HSC-4 [13] = assay: Cytotoxicity against human HSC4 cells after 48 hrs; type: functional; settings: HSC-4, 48 h
[14] = Toxicity in mouse harboring L1210 cells; type: organism-based
[15] = Toxicity in mouse harboring P-388 cells; type: organism-based
HL-60 [16] = assay: Selectivity index, ratio of average CC50 for normal human cell line to CC50 for human HL-60 cells
HSC-4 [17] = assay: Selectivity index, ratio of average CC50 for normal human cell line to CC50 for human HSC4 cells
CCRF-CEM [18] = assay: Ratio of melphalan IC50 to compound IC50 for human CEM cells; type: functional
[19] = Cytotoxicity against human HGF cells after 48 hrs; type: cell-based
Mus musculus [20] = assay: Neurotoxicity in mouse at 30 to 300 mg/kg, ip after 0.5 to 4 hrs by rotarod method; type: toxicity, organism-based; design: dose 30-300 mg/kg, route intraperitoneal; settings: in vivo; procedure, shortened: as §1
Rattus norvegicus [21] = assay: Toxicity in rat assessed as mortality at 50 mg/kg, po measured upto 4 hrs; type: organism-based; design: dose 50 mg/kg, route oral; settings: in vivo
Procedure, shortened: (§3)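 Rats given a single oral dose of 50 mg/kg; monitored intermittently over 4 h for fatalities and neurological deficit.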

Rattus norvegicus [22] = assay: Neurotoxicity in rat at 50 mg/kg, po measured upto 4 hrs by rotarod method; type: toxicity, organism-based; design: dose 50 mg/kg, route oral; settings: in vivo; procedure, shortened: as §3
[23] = Cytotoxicity against human HPC cells after 48 hrs; type: cell-based
[24] = Cytotoxicity against human HPLF cells after 48 hrs; type: cell-based
MOLT-4 = assay: Ratio of melphalan IC50 to compound IC50 for human Molt4/C8 cells; type: functional

SMILES | IC50 (CCRF-CEM [1]) [µM] | IC50 (COLO 205) [µM] | IC50 (HL-60 [2]) [µM] | IC50 (K562) [µM] | IC50 (HCT-116) [µM] | IC50 (HCC 2998) [µM] | IC50 (HCT-15) [µM] | IC50 (HT-29) [µM] | IC50 [3] [µM] | IC50 (CCRF-CEM [4]) [µM] | IC50 (L1210) [µM] | Activity (Mus musculus [5]) | Ratio (HSC-2 [8]) | Ratio (HSC-3 [9]) | CC50 (HL-60 [10]) [µM] | CC50 (HSC-2 [11]) [µM] | CC50 (HSC-3 [12]) [µM] | CC50 (HSC-4 [13]) [µM] | Ratio (HL-60 [16]) | Ratio (HSC-4 [17]) | further results
O=c1[nH]cc(F)c(=O)[nH]1 [FLUOROURACIL] | 33.1 | 4.17 | > 100 | 2.4 | 8.51 | 13.5 | 9.71 | 10.2 |  |  |  |  |  |  |  |  |  |  |  |  | IC50 (KM12): 8.32 µM; IC50 (SW-620): > 100 µM
COc1ccc(/C=C2\CN(C(=O)CCSCCS(=O)(=O)O)C/C(=C\c3ccc(OC)cc3)C2=O)cc1 | > 100 | > 100 | > 100 | 55 | 33.1 | 30.9 | > 100 | 41.7 | 156 | 199 | 227 | Non-toxic |  |  |  |  |  |  |  |  | IC50 (RPMI-8226): 24.5 µM; Activity (Mus musculus [6]): Toxic; Activity (Mus musculus [7]): Toxic; IC50 (KM12): 30.2 µM; IC50 (SW-620): 38 µM
COc1ccc(/C=C2\CN(C(=O)CCSCCS)C/C(=C\c3ccc(OC)cc3)C2=O)cc1 |  |  |  |  |  |  |  |  | 2.77 | 3.2 | 10.9 | Non-toxic |  |  |  |  |  |  |  |  | Activity (Mus musculus [6]): Toxic
N[C@@H](Cc1ccc(N(CCCl)CCCl)cc1)C(=O)O [MELPHALAN] |  |  |  |  |  |  |  | 46.8 |  |  |  |  | 24.1 | 8.4 | 1.4 | 8.7 | 25 | 32 | 150 | 6.6 | LD50 [14]: 21.7 mg/kg; LD50 [15]: 21.7 mg/kg
Cc1ccc(/C=C2\CN(C(=O)CCSCCO)C/C(=C\c3ccc(C)cc3)C2=O)cc1 |  |  |  |  |  |  |  |  | 1.85 | 1.1 | 5.91 | Non-toxic | 9.4 | 4.9 | 2.1 | 0.89 | 1.7 | 1.2 | 4 | 6.9 | Ratio IC50 (CCRF-CEM [18]): 2.3; CC50 at 48 h [19]: 9.1 µM; Activity (Mus musculus [20]): Non-toxic; Activity (Rattus norvegicus [21]): Non-toxic; Activity (Rattus norvegicus [22]): Non-toxic; CC50 at 48 h [23]: 7.5 µM; CC50 at 48 h [24]: 8.4 µM
O=C1/C(=C/c2ccccc2)CN(C(=O)CCSCCO)C/C1=C\c1ccccc1 |  |  |  |  |  |  |  |  | 0.66 | 0.57 | 3.8 |  | 9.2 | 5.3 | 1.7 | 1.6 | 2.8 | 1.3 | 8.7 | 11.3 | Ratio IC50 (MOLT-4): 4.9; Ratio IC50 (CCRF-CEM [18]): 4.3; CC50 at 48 h [19]: 17 µM; CC50 at 48 h [23]: 14 µM; CC50 at 48 h [24]: 13 µM
